Data as given in ChEMBL document CHEMBL1154645, “Aza-peptidyl Michael acceptor and epoxide inhibitors--potent and selective inhibitors of Schistosoma mansoni and Ixodes ricinus legumains (asparaginyl endopeptidases)” (J Med Chem, 2009).

Columns and labels:
[1] = Inhibition of Schistosoma mansoni asparaginyl endopeptidase
Method in brief: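 Recombinant S. mansoni legumain zymogen expressed in Pichia pastoris and activated before use. Assay buffer was 0.1 M citrate-phosphate with 4 mM DTT at pH 6.8, with under 1% DMSO. The substrate was Cbz-Ala-Ala-[…]-AMC at a final 10 μM, and activity was read as AMC release.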

Legumain-like protease = target: T1, Legumain-like protease (Ixodes ricinus, UniProt Q6PRC7); assay: Inhibition of Ixodes ricinus asparaginyl endopeptidases
T1 sequence (Q6PRC7 whole entry): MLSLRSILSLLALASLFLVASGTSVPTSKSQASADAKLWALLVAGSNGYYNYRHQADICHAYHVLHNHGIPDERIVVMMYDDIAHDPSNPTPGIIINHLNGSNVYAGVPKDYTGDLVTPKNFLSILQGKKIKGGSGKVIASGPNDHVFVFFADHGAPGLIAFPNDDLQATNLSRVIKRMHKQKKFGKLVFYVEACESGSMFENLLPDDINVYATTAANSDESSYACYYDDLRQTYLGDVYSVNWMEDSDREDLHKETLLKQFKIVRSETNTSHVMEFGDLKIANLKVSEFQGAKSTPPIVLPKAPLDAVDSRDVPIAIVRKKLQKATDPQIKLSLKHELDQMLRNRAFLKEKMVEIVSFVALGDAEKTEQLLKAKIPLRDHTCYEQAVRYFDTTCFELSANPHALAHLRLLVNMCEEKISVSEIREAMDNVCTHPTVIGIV
Method in brief: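 Recombinant I. ricinus legumain zymogen expressed in Pichia pastoris, then activated. Substrate: Cbz-Ala-Ala-[…]-AMC at 10 μM final, with fluorogenic AMC release as the read-out.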

IC50 [1] | IC50 (Legumain-like protease) | Structure (SMILES) | IC50 ([1]; read-out: IC50) | IC50 (Legumain-like protease; read-out: IC50)
 |  | C[C@H](NC(=O)[C@@H](C)NC(=O)N1CCCCC1)C(=O)NN(CC(N)=O)C(=O)/C=C/C(=O)NCCc1ccccc1 | 0.75 µM | 0.4 µM
 |  | C[C@H](NC(=O)[C@@H](C)NC(=O)N1CCNCC1)C(=O)NN(CC(N)=O)C(=O)/C=C/C(=O)OCc1ccccc1 | 0.25 µM | 0.013 µM
Not Active | Not Active | C[C@H](NC(=O)[C@H](C)NC(=O)N1CCOCC1)C(=O)NN(CC(N)=O)C(=O)OCc1ccccc1 |  | 
Not Active | Not Active | C[C@H](NC(=O)N1CCOCC1)C(=O)NN(CC(N)=O)C(=O)/C=C/C(=O)NCc1ccco1 |  | 
Not Active | Not Active | C=C/C=C(\C)CNC(=O)N(CC(N)=O)NC(=O)[C@H](C)NC(=O)N1CCN(C(=O)OCc2ccccc2)CC1 |  | 
 |  | C[C@H](NC(=O)[C@@H](C)NC(=O)N1CCNCC1)C(=O)NN(CC(N)=O)C(=O)/C=C/C(=O)N(C)Cc1cccc2ccccc12 | 0.04 µM | 0.0038 µM
 |  | C[C@H](NC(=O)[C@@H](C)NC(=O)N1CCNCC1)C(=O)NN(CC(N)=O)C(=O)/C=C/C(=O)N(Cc1ccccc1)Cc1ccccc1 | 0.09 µM | 0.031 µM
 |  | C[C@H](NC(=O)[C@H](C)NC(=O)N1CCCCC1)C(=O)NN(CC(N)=O)C(=O)/C=C/C(=O)N(Cc1ccccc1)Cc1ccccc1 | 0.08 µM | 0.017 µM
 |  | C[C@H](NC(=O)[C@@H](C)NC(=O)N1CCN(C(=O)OC(C)(C)C)CC1)C(=O)NN(CC(N)=O)C(=O)/C=C/C(=O)OCc1ccccc1 | 0.045 µM | 0.0075 µM
 |  | C[C@H](NC(=O)[C@@H](C)NC(=O)N1CCN(C(=O)OC(C)(C)C)CC1)C(=O)NN(CC(N)=O)C(=O)/C=C/C(=O)N(C)Cc1cccc2ccccc12 | 0.058 µM | 0.02 µM
 |  | CCOC(=O)/C=C/C(=O)N(CC(N)=O)NC(=O)[C@H](C)NC(=O)[C@@H](C)NC(=O)N1CCN(C(=O)OCc2ccccc2)CC1 |  | 0.00014 µM
 |  | CC(C)[C@H](NC(=O)[C@@H](C)NC(=O)OCc1ccccc1)C(=O)NN(CC(N)=O)C(=O)/C=C/C(=O)NCc1cccc2ccccc12 | 1.05 µM | 0.35 µM
 |  | CCOC(=O)/C=C/C(=O)N(CC(N)=O)NC(=O)[C@@H](NC(=O)[C@@H](C)NC(=O)OCc1ccccc1)C(C)C | 0.1 µM | 0.065 µM
 |  | C[C@H](NC(=O)N1CCN(C(=O)OCc2ccccc2)CC1)C(=O)NN(CC(N)=O)C(=O)/C=C/C(=O)N1CCc2ccccc2C1 | 0.75 µM | 0.8 µM
 |  | C[C@H](NC(=O)[C@@H](C)NC(=O)N1CCOCC1)C(=O)NN(CC(N)=O)C(=O)/C=C/C(=O)N(Cc1cccc2ccccc12)Cc1cccc2ccccc12 | 0.045 µM | 0.0033 µM
 |  | C[C@H](NC(=O)N1CCN(C(=O)OCc2ccccc2)CC1)C(=O)NN(CC(N)=O)C(=O)/C=C/C(=O)N1CCCc2ccccc21 | 0.75 µM | 0.85 µM
Not Active | Not Active | C[C@H](NC(=O)N1CCOCC1)C(=O)NN(CC(N)=O)C(=O)/C=C/C(=O)NC1CC1 |  | 
Not Active | Not Active | C[C@H](NC(=O)N1CCOCC1)C(=O)NN(CC(N)=O)C(=O)Nc1cccc2ccccc12 |  | 
 |  | C[C@H](NC(=O)N1CCOCC1)C(=O)NN(CC(N)=O)C(=O)/C=C/C(=O)N1CCc2ccccc2C1 | 0.75 µM | 0.6 µM
 |  | CCOC(=O)/C=C/C(=O)N(CC(N)=O)NC(=O)[C@H](C)NC(=O)[C@@H](C)NC(=O)N1CCCCC1 | 0.08 µM | 0.015 µM
Not Active | Not Active | C[C@H](NC(=O)N1CCOCC1)C(=O)NN(CC(N)=O)C(=O)CCc1ccccc1 |  | 
 |  | C[C@H](NC(=O)[C@@H](C)NC(=O)N1CCN(C(=O)OC(C)(C)C)CC1)C(=O)NN(CC(N)=O)C(=O)/C=C/C(=O)N(Cc1ccccc1)Cc1ccccc1 | 0.045 µM | 0.03 µM
 |  | CCOC(=O)/C=C/C(=O)N(CC(N)=O)NC(=O)OC(C)(C)C | > 2 µM | 0.75 µM
 |  | CCOC(=O)/C=C/C(=O)N(CC(N)=O)NC(=O)[C@H](C)NC(=O)[C@@H](C)NC(=O)N1CCN(C(=O)OC(C)(C)C)CC1 | 0.08 µM | 0.0085 µM

IC50 [1] | IC50 (Legumain-like protease) | Structure (SMILES) | IC50 ([1]; read-out: IC50) | IC50 (Legumain-like protease; read-out: IC50)
Not Active | Not Active | CC(C)(C)OC(=O)NN(CC(N)=O)C(=O)/C=C/C(=O)NCC1CCCCC1 |  | 
 | Not Active | C[C@H](NC(=O)N1CCOCC1)C(=O)NN(CC(N)=O)C(=O)/C=C/C(=O)NCCCc1ccccc1 | > 2 µM | 
Not Active | Not Active | CC(C)(C)OC(=O)NN(CC(N)=O)C(=O)/C=C/C(=O)NCCCc1ccccc1 |  | 
 |  | CCOC(=O)/C=C/C(=O)N(CC(N)=O)NC(=O)[C@@H](NC(=O)[C@@H](C)NC(=O)OCc1ccccc1)[C@@H](C)CC | 0.28 µM | 0.00052 µM
Not Active | Not Active | C[C@H](NC(=O)N1CCCCC1)C(=O)NN(CC(N)=O)C(=O)Nc1ccccc1Oc1ccccc1 |  | 
 |  | C[C@H](NC(=O)[C@@H](C)NC(=O)N1CCOCC1)C(=O)NN(CC(N)=O)C(=O)/C=C/C(=O)N1CCc2ccccc2C1 | 0.103 µM | 0.065 µM
 |  | C[C@H](NC(=O)N1CCCCC1)C(=O)NN(CC(N)=O)C(=O)/C=C/C(=O)N1CCc2ccccc2C1 | 0.6 µM | 0.15 µM
 |  | CCOC(=O)/C=C/C(=O)N(CC(N)=O)NC(=O)[C@H](C)NC(=O)[C@@H](C)NC(=O)N1CCNCC1 | 0.3 µM | 0.0085 µM
 |  | CCOC(=O)/C=C/C(=O)N(CC(N)=O)NC(=O)[C@H](C)NC(=O)[C@@H](C)NC(=O)N1CCOCC1 | 0.101 µM | 0.00023 µM
 |  | C[C@H](NC(=O)[C@@H](C)NC(=O)N1CCN(C(=O)OCc2ccccc2)CC1)C(=O)NN(CC(N)=O)C(=O)/C=C/C(=O)N(C)Cc1cccc2ccccc12 | 0.07 µM | 0.00035 µM
 |  | C[C@H](NC(=O)[C@@H](C)NC(=O)N1CCN(C(=O)OCc2ccccc2)CC1)C(=O)NN(CC(N)=O)C(=O)/C=C/C(=O)N(Cc1cccc2ccccc12)Cc1cccc2ccccc12 | 0.05 µM | 0.00037 µM
 |  | CC(C)[C@H](NC(=O)[C@@H](C)NC(=O)OCc1ccccc1)C(=O)NN(CC(N)=O)C(=O)/C=C/C(=O)N1CCCc2ccccc21 | 0.138 µM | 0.013 µM
 |  | COc1ccc(CNC(=O)/C=C/C(=O)N(CC(N)=O)NC(=O)[C@H](C)NC(=O)N2CCOCC2)cc1OC | > 2 µM | > 2 µM
 |  | C[C@H](NC(=O)[C@@H](C)NC(=O)N1CCN(C(=O)OC(C)(C)C)CC1)C(=O)NN(CC(N)=O)C(=O)/C=C/C(=O)N(Cc1cccc2ccccc12)Cc1cccc2ccccc12 | 0.068 µM | 0.005 µM
Not Active | Not Active | CC(C)(C)OC(=O)NN(CC(N)=O)C(=O)/C=C/C(=O)NCc1ccccc1 |  | 
 |  | C[C@H](NC(=O)[C@H](C)NC(=O)N1CCCCC1)C(=O)NN(CC(N)=O)C(=O)/C=C/C(=O)N(Cc1cccc2ccccc12)Cc1cccc2ccccc12 (relative stereo) | 0.057 µM | 0.008 µM
 |  | C[C@H](NC(=O)[C@@H](C)NC(=O)N1CCNCC1)C(=O)NN(CC(N)=O)C(=O)/C=C/C(=O)N(Cc1cccc2ccccc12)Cc1cccc2ccccc12 (relative stereo) | 0.07 µM | 0.0026 µM
 |  | CC(NC(=O)N1CCCCC1)C(=O)N[C@@H](C)C(=O)NN(CC(N)=O)C(=O)[C@H]1O[C@@H]1C(=O)N(Cc1ccccc1)Cc1ccccc1 (single isomer, unassigned) | 0.072 µM | 0.012 µM
 |  | CC(NC(=O)N1CCCCC1)C(=O)N[C@@H](C)C(=O)NN(CC(N)=O)C(=O)[C@H]1O[C@@H]1C(=O)NCc1cccc2ccccc12 (single isomer, unassigned) | 0.16 µM | 0.0085 µM
 |  | CC(NC(=O)N1CCN(C(=O)OC(C)(C)C)CC1)C(=O)N[C@@H](C)C(=O)NN(CC(N)=O)C(=O)[C@H]1O[C@@H]1C(=O)N(Cc1ccccc1)Cc1ccccc1 (single isomer, unassigned) | 0.08 µM | 0.27 µM
 |  | CCOC(=O)[C@H]1O[C@@H]1C(=O)N(CC(N)=O)NC(=O)[C@H](C)NC(=O)C(C)NC(=O)N1CCCCC1 (single isomer, unassigned) | 0.22 µM | 0.03 µM
 |  | CC(NC(=O)N1CCOCC1)C(=O)N[C@@H](C)C(=O)NN(CC(N)=O)C(=O)[C@H]1O[C@@H]1C(=O)NCc1cccc2ccccc12 (single isomer, unassigned) | 0.06 µM | 0.006 µM
 |  | CC(NC(=O)N1CCOCC1)C(=O)N[C@@H](C)C(=O)NN(CC(N)=O)C(=O)[C@H]1O[C@@H]1C(=O)N(Cc1ccccc1)Cc1ccccc1 (single isomer, unassigned) | 0.09 µM | 0.0017 µM
 |  | CC(NC(=O)N1CCNCC1)C(=O)N[C@@H](C)C(=O)NN(CC(N)=O)C(=O)[C@H]1O[C@@H]1C(=O)N(Cc1ccccc1)Cc1ccccc1 (single isomer, unassigned) | 0.15 µM | 0.011 µM

Structure (SMILES) | IC50 [1] | IC50 (Legumain-like protease) | IC50 ([1]; read-out: IC50) | IC50 (Legumain-like protease; read-out: IC50)
C[C@H](NC(=O)[C@@H](C)NC(=O)N1CCOCC1)C(=O)NN(CC(N)=O)C(=O)[C@H]1O[C@H]1C(=O)N(Cc1ccccc1)Cc1ccccc1 | Not Active | Not Active |  | 
